The subject of series [1] is HCT-15. Nature of the series: Cytotoxicity against TNFalpha-induced human HCT-15 cells assessed as reduction in cell viability preincubated for 2 hrs followed by TNFalpha stimulation and measured after 72 hrs by celltiter-glo assay. The format is functional, cell-based. For orientation: In ATP-based viability assays light output follows the ATP content of the culture.

Series [2] has as its target T1, Mitogen-activated protein kinase kinase kinase 7 (Homo sapiens, UniProt O43318).
T1 sequence (O43318 whole entry): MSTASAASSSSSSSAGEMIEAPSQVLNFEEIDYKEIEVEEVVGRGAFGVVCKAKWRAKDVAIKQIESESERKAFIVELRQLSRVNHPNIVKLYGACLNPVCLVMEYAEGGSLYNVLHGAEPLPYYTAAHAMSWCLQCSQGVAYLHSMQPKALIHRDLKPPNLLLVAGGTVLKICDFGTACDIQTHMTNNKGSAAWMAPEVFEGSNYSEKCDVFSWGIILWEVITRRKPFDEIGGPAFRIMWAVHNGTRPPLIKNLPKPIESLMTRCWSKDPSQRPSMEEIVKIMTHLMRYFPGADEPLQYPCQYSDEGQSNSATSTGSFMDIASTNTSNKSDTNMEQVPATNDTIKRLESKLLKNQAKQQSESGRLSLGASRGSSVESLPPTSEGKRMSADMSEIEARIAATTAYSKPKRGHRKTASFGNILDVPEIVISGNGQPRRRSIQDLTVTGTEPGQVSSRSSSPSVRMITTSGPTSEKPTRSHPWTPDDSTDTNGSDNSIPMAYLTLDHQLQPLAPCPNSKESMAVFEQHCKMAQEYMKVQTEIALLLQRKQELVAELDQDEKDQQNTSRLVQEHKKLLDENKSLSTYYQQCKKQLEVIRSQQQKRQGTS
Description: Binding affinity to wild-type human partial length TAK1 (M1 to Q303 residues) expressed in mammalian expression system by Kinomescan method. Summed up: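 Dissociation constant for TAK1 binding measured on the KdELECT platform.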

Series [3] in a line: Aqueous solubility of compound in pH 7.4 PBS buffer measured after 24 hrs by HPLC-UV analysis. It counts as physicochemical.
The nature of series [4]: Half life in human liver S9 fraction at 1 uM measured up to 60 mins in presence of NADPH by LC-MS analysis. The format is ADME, subcellular.
Series [5] in a line: Half life in CD-1 mouse liver S9 fraction at 1 uM measured up to 60 mins in presence of NADPH by LC-MS analysis. It counts as ADME, subcellular.
Series [6] is described as follows: Half life in rat liver S9 fraction at 1 uM measured up to 60 mins in presence of NADPH by LC-MS analysis. It counts as ADME, subcellular.
Series [7] is described as follows: Apparent permeability across apical to basolateral side in human Caco-2 cells at 2 uM after 2 hrs by LC/MS-MS analysis. It counts as ADME, cell-based. For orientation: Caco-2 cells form a polarised layer with tight junctions and transporters.
A short description of series [8]: Apparent permeability across basolateral to apical side in human Caco-2 cells at 2 uM after 2 hrs by LC/MS-MS analysis. The format is ADME, cell-based.
A short description of series [9]: Efflux ratio of apparent permeability across basolateral to apical side over apical to basolateral side in human Caco-2 cells at 2 uM after 2 hrs by LC/MS-MS analysis. The format is ADME, cell-based.
Series [10] concerns Tyrosine-protein kinase ABL1 (Homo sapiens), P00519 [H396P]. Description: Inhibition of human ABL1 H396P mutant (S229 to K512 residues) expressed in mammalian expression system at 10 uM by kinomescan method relative to control. The essentials: (§1)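 Single-concentration screen at 10 μM across a 468-kinase KINOMEscan panel (453 human, 403 wild-type kinases). Binding to each kinase was read out as percent inhibition relative to control, with >65% taken as the inhibition cutoff.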

In series [11] the target is Eukaryotic translation initiation factor 2-alpha kinase 1 (Homo sapiens) (UniProt Q9BQI3). Description: Inhibition of wild-type human partial length EIF2AK1 (Q147 to E603 residues) expressed in mammalian expression system at 10 uM by Kinomescan method relative to control. Summed up: as §1
Eukaryotic translation initiation factor 2-alpha kinase 1 (Homo sapiens), sequence (Q9BQI3 whole entry, the tested form may be a part): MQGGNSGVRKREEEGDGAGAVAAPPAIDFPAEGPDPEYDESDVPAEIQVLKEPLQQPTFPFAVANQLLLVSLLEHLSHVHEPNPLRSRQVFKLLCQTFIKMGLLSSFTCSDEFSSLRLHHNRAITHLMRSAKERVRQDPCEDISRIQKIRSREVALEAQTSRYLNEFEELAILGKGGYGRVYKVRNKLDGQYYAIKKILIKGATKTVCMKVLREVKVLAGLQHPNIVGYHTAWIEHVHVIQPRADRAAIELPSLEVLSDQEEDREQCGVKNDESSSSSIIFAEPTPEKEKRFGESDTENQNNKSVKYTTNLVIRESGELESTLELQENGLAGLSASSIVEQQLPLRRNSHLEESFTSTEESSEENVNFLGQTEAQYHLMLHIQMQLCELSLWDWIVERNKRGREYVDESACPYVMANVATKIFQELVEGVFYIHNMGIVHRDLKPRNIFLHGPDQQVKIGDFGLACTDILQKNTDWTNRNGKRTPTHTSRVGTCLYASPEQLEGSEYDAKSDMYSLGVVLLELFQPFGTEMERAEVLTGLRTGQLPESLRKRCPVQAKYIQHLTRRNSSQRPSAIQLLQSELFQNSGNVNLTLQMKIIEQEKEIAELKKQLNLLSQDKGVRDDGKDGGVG
Series [12] concerns the target Activated CDC42 kinase 1 (Homo sapiens) (UniProt Q07912). Description: Inhibition of wild-type human partial length TNK2 (S159 to D474 residues) expressed in bacterial expression system at 10 uM by Kinomescan method relative to control. The essentials:
as §1

For series [13], the target named is Serine/threonine-protein kinase 32A (Homo sapiens) (UniProt Q8WU08). Nature of the series: Inhibition of wild-type human full-length YANK1 (M1 to L396 residues) expressed in mammalian expression system at 10 uM by Kinomescan method relative to control. The essentials: as §1
Serine/threonine-protein kinase 32A (Homo sapiens), sequence (Q8WU08 whole entry, the tested form may be a part): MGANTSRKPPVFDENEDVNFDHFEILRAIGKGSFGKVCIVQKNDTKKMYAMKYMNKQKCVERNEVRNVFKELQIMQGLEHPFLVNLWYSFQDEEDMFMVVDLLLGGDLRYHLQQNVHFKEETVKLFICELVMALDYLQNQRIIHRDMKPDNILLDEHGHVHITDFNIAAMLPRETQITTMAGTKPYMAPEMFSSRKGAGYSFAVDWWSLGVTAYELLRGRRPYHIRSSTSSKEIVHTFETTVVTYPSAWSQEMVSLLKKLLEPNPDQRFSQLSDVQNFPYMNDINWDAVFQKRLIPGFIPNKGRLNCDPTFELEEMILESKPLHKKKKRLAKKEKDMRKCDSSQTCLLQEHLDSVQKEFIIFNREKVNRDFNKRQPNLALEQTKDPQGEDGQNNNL

pEC50, pKd: −log10 of the molar value. Values after ≈ are worked out from the molar mass of the structure shown.

Activated CDC42 kinase 1 (Homo sapiens), sequence (Q07912 whole entry, looked up, the tested form may be a part): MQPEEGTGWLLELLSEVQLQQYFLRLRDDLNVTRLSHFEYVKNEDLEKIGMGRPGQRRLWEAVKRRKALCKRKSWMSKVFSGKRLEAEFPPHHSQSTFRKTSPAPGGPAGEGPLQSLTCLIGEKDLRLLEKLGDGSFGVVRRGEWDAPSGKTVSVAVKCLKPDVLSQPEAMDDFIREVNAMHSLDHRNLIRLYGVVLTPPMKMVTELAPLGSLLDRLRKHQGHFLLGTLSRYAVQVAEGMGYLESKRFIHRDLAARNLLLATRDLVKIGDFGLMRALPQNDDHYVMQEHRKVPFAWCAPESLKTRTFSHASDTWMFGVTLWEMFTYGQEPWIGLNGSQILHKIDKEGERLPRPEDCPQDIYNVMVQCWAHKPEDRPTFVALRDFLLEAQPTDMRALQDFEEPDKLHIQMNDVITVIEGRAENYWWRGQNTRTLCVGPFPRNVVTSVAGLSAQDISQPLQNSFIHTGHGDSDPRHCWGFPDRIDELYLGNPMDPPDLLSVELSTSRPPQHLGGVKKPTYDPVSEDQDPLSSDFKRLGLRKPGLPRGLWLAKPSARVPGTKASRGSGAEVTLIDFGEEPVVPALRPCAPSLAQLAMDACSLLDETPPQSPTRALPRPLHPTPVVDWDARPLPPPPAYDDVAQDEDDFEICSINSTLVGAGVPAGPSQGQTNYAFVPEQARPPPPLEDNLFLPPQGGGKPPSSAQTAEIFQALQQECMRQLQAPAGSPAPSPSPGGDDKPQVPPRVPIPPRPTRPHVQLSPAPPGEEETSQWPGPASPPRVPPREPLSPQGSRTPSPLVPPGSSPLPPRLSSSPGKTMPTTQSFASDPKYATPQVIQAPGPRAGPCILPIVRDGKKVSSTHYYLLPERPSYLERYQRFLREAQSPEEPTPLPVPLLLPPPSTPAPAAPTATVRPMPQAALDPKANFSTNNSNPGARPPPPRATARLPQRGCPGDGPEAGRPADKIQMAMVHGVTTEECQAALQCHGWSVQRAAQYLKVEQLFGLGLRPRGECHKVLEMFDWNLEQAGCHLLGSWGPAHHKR

Take `COc1cc(O)c2c(c1)/C=C/C[C@H](O)[C@H](O)C(=O)/C=C\C[C@H](C)OC2=O`: the pEC50 in series [1] was 8.70.

For `CNC(=O)CN(Cc1ccccc1OC(F)F)C(=O)c1c[nH]c(C(=O)N2CCCC2)n1`, in series [2], the pKd was 7.26. This compound also displayed a solubility at 24 h in series [3] of 30 µM (≈ 13.1 µg/mL). In addition, the half-life at 1 µM in series [4], in series [5] and in [6] was above 2 h each time. The Papp A→B at 2 h, 2 µM in series [7] worked out at 1 ×10⁻⁶ cm/s. The apparent permeability from basolateral to apical (Papp B→A) at 2 h, 2 µM in series [8] worked out at 20 ×10⁻⁶ cm/s. The efflux ratio at 2 h, 2 µM in series [9] was determined as 20. Besides, the inhibition in [10], in series [11], in [12] and in series [13] was above 65% each time.

The pEC50 is the EC50 on a negative log10 scale, so that one unit is a factor of ten. For orientation: pKd means −log10 of the Kd, conventionally taken in molar units. The low end stands for a large Kd, the high end for a small Kd. What is called solubility is how much of the substance goes into solution per volume. A word on the half-life: it is the time needed for the level to fall by half in the phase considered. As usually defined, the Papp A→B is the apparent permeability from the apical to the basolateral side of a cell layer. Usually Papp B→A stands for the apparent permeability from the basolateral to the apical side of a cell layer. One may read the efflux ratio as the permeability from basolateral to apical divided by that in the opposite direction, in the common usage. Broadly, the inhibition is the change of the read-out against control, counted positive when it falls. Higher therefore signals a response far below the control.
